Source: ChEMBL document CHEMBL4354868, “6-Arylmethylidene Penicillin-Based Sulfone Inhibitors for Repurposing Antibiotic Efficiency in Priority Pathogens” (J Med Chem, 2020)
Converted amounts (≈) assume the structure as drawn. The source made the active and inactive calls. The rule behind the calls is not given here.

How the values were obtained:
Klebsiella pneumoniae [1] = test: Binding affinity to OXA-48 in Klebsiella pneumoniae assessed as ezyme-compound adduct formation from loss of catechol group with increase in mass at 1:100 ezyme-compound ratio using nitrocefin as substrate at pH 7 and 25 degree C by MALDI-TOF MS analysis
In short: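 OXA-48 from K. pneumoniae incubated with ligand at 1:100 enzyme/inhibitor molar ratio in 50 mM Tris-HCl, 150 mM NaCl, 1 mM EDTA pH 7.0, 25 °C, 30 min; activity followed on aliquots by nitrocefin hydrolysis (482 nm) in phosphate/bicarbonate pH 7.4; samples then washed with 5 mM ammonium bicarbonate by ultrafiltration, freeze-dried, analysed by MALDI-TOF; triplicate.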

[2] = Inhibition of carbapenem-resistant Acinetobacter baumannii ATCC 17978 OXA-24/40 expressed in Escherichia coli BL21 using nitrocefin as substrate measured after 15 mins by spectrophotometry analysis
[3] = test system: Acinetobacter baumannii ATCC 17978; test: Inhibition of carbapenem-resistant Acinetobacter baumannii ATCC 17978 OXA-24/40 expressed in Escherichia coli BL21 assessed as inactivation rate constant using nitrocefin as substrate measured after 15 mins by spectrophotometry analysis
[4] = test system: Acinetobacter baumannii ATCC 17978; test: Inhibition of Acinetobacter baumannii ATCC 17978 OXA-24/40 expressed in Escherichia coli BL21 assessed as ratio of Kinact/Ki using nitrocefin as substrate measured after 15 mins by spectrophotometry analysis
[5] = test system: Acinetobacter baumannii ATCC 17978; test: Binding affinity to OXA-24/40 in carbapenem-resistant Acinetobacter baumannii ATCC 17978 assessed as ezyme-compound adduct formation from loss of catechol group with increase in mass at 1:100 ezyme-compound ratio using nitrocefin as substrate at pH 7 and 25 degree C by MALDI-TOF MS analysis
In short: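 OXA-24/40 (from a 0.9 mg mL-1 stock) was incubated with ligand at a 1:100 enzyme/inhibitor molar ratio in 50 mM Tris-HCl, 150 mM NaCl, 1 mM EDTA, pH 7.0, 25 °C, for 30 min. Activity was followed by nitrocefin hydrolysis at 482 nm. Samples were then washed and concentrated with 5 mM ammonium bicarbonate, freeze-dried, and analysed by MALDI-TOF for the covalent adduct mass shift, in triplicate.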

[6] = target: Beta-lactamase OXA-23 (Acinetobacter baumannii) (UniProt Q9L4P2); test: (§1) Inhibition of OXA-23 in carbapenem-resistant Acinetobacter baumannii ATCC 17978 transfected with pET-RA-KmR plasmid encoding rifampicin and kanamycin resistance assessed as potentiation of imipenem-induced antibacterial activity by measuring imipenem MIC at 16 ug/mL in Mueller-Hinton broth by CLSI protocol based method (reference value: 8 ug/mL)
In short: (§2)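 MIC of the reporter antibiotic measured by CLSI broth microdilution in Mueller-Hinton II broth, with and without inhibitor at 16 µg mL-1. Reporters were ampicillin for class A (TEM-1, CTX-M-2), ceftazidime for class C (CMY-2, DHA-1) and imipenem for class D (OXA-23, OXA-24/40, OXA-48). MIC is the lowest concentration with no visible growth, mean of three independent replicates. Strains were grown in LB at 37 °C, with kanamycin or ampicillin at 50 mg L-1 where needed.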

[7] = test system: Acinetobacter baumannii ATCC 17978; test: as §1, with “of OXA-24/40” for “of OXA-23”, “value: 64” for “value: 8”; in short: as §2
Klebsiella pneumoniae [8] = test: Inhibition of OXA-48 in beta-lactam-resistant Klebsiella pneumoniae assessed as potentiation of imipenem-induced antibacterial activity by measuring imipenem MIC at 16 ug/mL in Mueller-Hinton broth by CLSI protocol based method (reference value: 64 ug/mL); in short: as §2
[9] = target: Beta-lactamase TEM-1 (Escherichia coli) (UniProt Q4GY26); test: (§3) Inhibition of TEM-1 in penicillin-resistant Escherichia coli TG1 transfected with pBGS18 plasmid encoding replication origin and kanamycin resistance assessed as potentiation of ampicillin-induced antibacterial activity by measuring ampicillin MIC at 16 ug/mL in Mueller-Hinton broth by CLSI protocol based method (Rvb > 1024 ug/mL); in short: as §2
Escherichia coli [10] = test: as §3, with “CTX-M2” for “TEM-1”, “beta-lactam-resistant” for “penicillin-resistant”; in short: as §2
Escherichia coli [11] = test: (§4) Inhibition of CMY-2 in beta-lactam-resistant Escherichia coli TG1 transfected with pBGS18 plasmid encoding replication origin and kanamycin resistance assessed as potentiation of ceftazidime-induced antibacterial activity by measuring ceftazidime MIC at 16 ug/mL in Mueller-Hinton broth by CLSI protocol based method (reference value: 32 ug/mL); in short: as §2
Escherichia coli [12] = test: as §4, with “DHA-1” for “CMY-2”; in short: as §2
Escherichia coli [13] = test: as §3, with “CTX-M2” for “TEM-1”, “beta-lactam-resistant” for “penicillin-resistant”, “measuring fold reduction in” for “measuring”, “relative to ampicillin MIC alone” for “(Rvb > 1024 ug/mL)”; in short: as §2
Escherichia coli [14] = test: Antibacterial activity against wild type Escherichia coli TG1 in Mueller-Hinton broth by CLSI protocol based method; format: functional
In short: (§5)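 Broth microdilution MIC in Mueller-Hinton II broth following CLSI. Strains were grown in LB broth or on LB agar at 37 °C and stored at -80 °C in LB with 15% glycerol. MIC is the lowest concentration with no visible growth, given as the mean of three independent replicates.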

[15] = test system: Acinetobacter baumannii ATCC 17978; test: Inhibition of carbapenem-resistant Acinetobacter baumannii ATCC 17978 OXA-24/40 expressed in Escherichia coli BL21 assessed as ratio of Kinact/Ki using nitrocefin as substrate measured after 15 mins by spectrophotometry analysis relative to parent compound
[16] = test system: Acinetobacter baumannii ATCC 17978; test: Inhibition of carbapenem-resistant Acinetobacter baumannii ATCC 17978 OXA-24/40 expressed in Escherichia coli BL21 using nitrocefin as substrate measured after 15 mins by spectrophotometry analysis relative to parent compound
[17] = Drug metabolism assessed as centered band formation at 295 nm leading to conjugate imine intermediate formation at 25 degree C measured up to 2 mins for 15 mins in presence of sodium methoxide by UV-Vis spectroscopy
In short: (§6)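 Methanolysis followed after adding 1 equivalent NaOMe (1 M in MeOH) at 25 °C over 15 min; UV-Vis spectra scanned 600–200 nm, 2.0 nm bandwidth, 1 cm cell, collected at 0.5, 1.0, 1.5 and 2.0 min; mixture afterwards checked by HPLC-MS.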

[18] = Drug metabolism assessed as decrease in centered band formation at 253 nm leading to -indolizine skeleton formation at 25 degree C measured up to 2 mins for 15 mins in presence of sodium methoxide by UV-Vis spectroscopy; in short: as §6
[19] = Drug metabolism assessed as decrease in centered band formation at 408 nm leading to -indolizine skeleton formation at 25 degree C measured up to 2 mins for 15 mins in presence of sodium methoxide by UV-Vis spectroscopy; in short: as §6
Acinetobacter baumannii = test: Antibacterial activity against wild type carbapenem-susceptible Acinetobacter baumannii ATCC 17978 in Mueller-Hinton broth by CLSI protocol based method; format: functional; in short: as §5
Klebsiella pneumoniae [20] = test: Antibacterial activity against wild type beta-lactam-resistant Klebsiella pneumoniae in Mueller-Hinton broth by CLSI protocol based method; format: functional; in short: as §5

| SMILES | Activity (Klebsiella pneumoniae [1]) | Ki [2] [nM] | Kinact [3] [ms-1] | Ratio [4] [M⁻¹ s⁻¹] | MIC [6] [µg/mL] | MIC [7] [µg/mL] | MIC (Klebsiella pneumoniae [8]) [µg/mL] | MIC [9] [µg/mL] | MIC (Escherichia coli [10]) [µg/mL] | MIC (Escherichia coli [11]) [µg/mL] | MIC (Escherichia coli [12]) [µg/mL] | Ratio (Escherichia coli [13]) | further results |
| --- | --- | --- | --- | --- | --- | --- | --- | --- | --- | --- | --- | --- | --- |
| C[C@]1(COC(=O)Cc2ccc(O)c(O)c2)[C@H](C(=O)O)N2C(=O)/C(=C/c3ccc(F)cn3)[C@H]2S1(=O)=O | Active | 495 | 25 | 48900 | 1 | 1 | 4 | 2 | 32 | < 0.25 | < 0.25 | – | Activity [5]: Active |
| O=C(NC1CCNCC1)[C@@H]1CC[C@@H]2CN1C(=O)N2OS(=O)(=O)O | – | – | – | – | 8 | 64 | 8 | 4 | 16 | < 0.25 | < 0.25 | 64 | – |
| CC(C)(O/N=C(\C(=O)N[C@@H]1C(=O)N2C(C(=O)[O-])=C(C[n+]3ccccc3)CS[C@H]12)c1csc(N)n1)C(=O)O [CEFTAZIDIME] | – | – | – | – | – | – | – | – | – | – | – | – | MIC (Escherichia coli [14]): ≤ 0.25 µg/mL |
| C[C@]1(COC(=O)Cc2ccc(O)c(O)c2)[C@H](C(=O)O)N2C(=O)/C(=C/c3cc4ccccc4cn3)[C@H]2S1(=O)=O | Active | – | – | – | 2 | 2 | 8 | 4 | 256 | 2 | 2 | – | – |
| C[C@]1(COC(=O)Cc2ccc(O)c(O)c2)[C@H](C(=O)O)N2C(=O)/C(=C/c3ccccn3)[C@H]2S1(=O)=O | – | 234 | 22 | 98200 | 0.5 | 0.5 | 4 | 2 | 16 | < 0.25 | < 0.25 | 64 | – |
| C[C@]1(COC(=O)Cc2ccc(O)c(O)c2)[C@H](C(=O)O)N2C(=O)/C(=C/c3nccc4ccsc34)[C@H]2S1(=O)=O | Active | 247 | 11 | 47600 | 2 | 8 | 64 | 2 | 256 | < 0.25 | < 0.25 | – | Activity [5]: Active |
| C[C@]1(COC(=O)Cc2ccc(O)c(O)c2)[C@H](C(=O)O)N2C(=O)/C(=C/c3cc(Br)ccn3)[C@H]2S1(=O)=O | Active | 140 | 22 | 159000 | 1 | 1 | 4 | 2 | 16 | < 0.25 | < 0.25 | 64 | Ratio [15]: 1.6; Ratio Ki [16]: 2; Drug metabolism [17]: Metabolite detected; Drug metabolism [18]: Metabolite detected; Drug metabolism [19]: Metabolite detected; Activity [5]: Active |
| Cn1cc(-c2ccnc(/C=C3/C(=O)N4[C@@H](C(=O)O)[C@](C)(COC(=O)Cc5ccc(O)c(O)c5)S(=O)(=O)[C@H]34)c2)cn1 | Active | 217 | 24 | 110000 | 1 | 1 | 8 | 2 | 16 | < 0.25 | < 0.25 | 64 | – |
| NC(=O)[C@@H]1CC[C@@H]2CN1C(=O)N2OS(=O)(=O)[O-].[Na+] [AVIBACTAM SODIUM] | – | – | – | – | 4 | 16 | – | – | – | – | – | – | MIC (Acinetobacter baumannii): 0.5 µg/mL; MIC (Klebsiella pneumoniae [20]): 0.5 µg/mL; MIC (Escherichia coli [14]): 2 µg/mL |
| COc1ccnc(/C=C2/C(=O)N3[C@@H](C(=O)O)[C@](C)(COC(=O)Cc4ccc(O)c(O)c4)S(=O)(=O)[C@H]23)c1OC | Active | 276 | 24 | 83200 | 4 | 8 | 64 | 2 | 256 | < 0.25 | < 0.25 | – | – |
| C[C@@H](O)[C@H]1C(=O)N2C(C(=O)O)=C(SCCNC=N)C[C@H]12 [IMIPENEM ANHYDROUS] | – | – | – | – | – | – | – | – | – | – | – | – | MIC (Acinetobacter baumannii): 0.5 µg/mL (≈ 1.67 µM); MIC (Klebsiella pneumoniae [20]): 0.5 µg/mL (≈ 1.67 µM) |
